Measurements: ChEMBL document CHEMBL1127035, “Neurosteroid analogues: structure-activity studies of benz[e]indene modulators of GABAA receptor function. 1. The effect of 6-methyl substitution on the electrophysiological activity of 7-substituted benz[e]indene-3-carbonitriles” (J Med Chem, 1993)
Values belong to the compound of their own block, whether it stands above or below them. Active and inactive are the calls of the source. The calls are words filed in the database; no cut-off is given here.

Assays:
Type in all cases: functional
[1] = species on record: Rattus norvegicus; test: Ability of compound at 1 uM to potentiate GABA-mediated currents in cultured postnatal rat hippocampal neurons using whole-cell patch clamp method
Outline: (§1)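 Cultured postnatal rat hippocampal neurons (pups 1-2 days old, 3-10 days in vitro) were whole-cell voltage-clamped at -60 mV and room temperature (~22 °C), with a CsCl/HEPES/EGTA pipette solution at pH 7.3. Compound plus 1 μM GABA was pressure-ejected for 200 ms, with DMSO <0.2% final. Peak current was normalized to 1 μM GABA alone on the same cell (100% = no change). N = cells.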

[2] = species on record: Rattus norvegicus; test: Ability of compound at 10 uM for current activation in the absence of GABA in cultured postnatal rat hippocampal neurons using whole-cell patch clamp method; NR=No response
Outline: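 Whole-cell voltage clamp at -60 mV and ~22 °C in rat hippocampal cultures (postnatal pups, 3-10 days in vitro), with a CsCl-based pipette solution at pH 7.3. Compound alone, without GABA, was pressure-ejected for 200 ms (DMSO <0.2% final). The peak directly gated current was compared with the same cell's response to 1 μM GABA alone. N = cells.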

[3] = species on record: Rattus norvegicus; test: Ability of compound at 1 uM to potentiate GABA-mediated currents in cultured postnatal rat hippocampal neurons using whole-cell patch clamp method; NR=No response; outline: as §1
[4] = species on record: Rattus norvegicus; test: Ability of compound at 1 uM for current activation in the absence of GABA in cultured postnatal rat hippocampal neurons using whole-cell patch clamp method
[5] = species on record: Rattus norvegicus; test: Ability of compound at 10 uM for current activation in the absence of GABA in cultured postnatal rat hippocampal neurons using whole-cell patch clamp method
Outline: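 Whole-cell voltage clamp at -60 mV, room temperature (~22 °C), on hippocampal neurons cultured 3-10 days from 1-2 day old albino rat pups. Pipette solution is CsCl-based, pH 7.3. Compound is applied at 10 µM in the absence of GABA (DMSO stock, final DMSO <0.2%) by 200 ms pressure ejection. Peak gated current is compared with the same cell's 1 µM GABA response. N = cells.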

[6] = species on record: Rattus norvegicus; test: Effective concentration against current mediated by 1 uM GABA in cultured rat hippocampal neurons
[7] = species on record: Rattus norvegicus; test: Ability of compound at 10 uM to potentiate GABA-mediated currents in cultured postnatal rat hippocampal neurons using whole-cell patch clamp method; outline: as §1
[8] = species on record: Rattus norvegicus; test: Ability of compound at 1 uM for current activation in the absence of GABA in cultured postnatal rat hippocampal neurons using whole-cell patch clamp method; NR=No response

SMILES: CC1(C)C2CC[C@@]3(C)C(CC[C@@H]3C#N)C2CC[C@H]1CCO (some centres not stated)
- Response [1]: 220%
- Gated current [2]: inactive

SMILES: CC1(C)C2CC[C@@]3(C)C(CC[C@H]3C#N)C2CC[C@H]1CCO (some centres not stated)
- Response [3]: inactive
- Gated current [2]: inactive

SMILES: C[C@]12CC[C@H]3[C@@H](CC[C@H]4C[C@H](O)CC[C@@H]43)[C@@H]1CC[C@@H]2C#N
- Gated current [4]: 15%
- Response [1]: 372%
- Gated current [5]: 38%

- EC50 [6]: 200 nM
SMILES: CC(=O)[C@H]1CCC2C3CC[C@@H](CCO)CC3CC[C@@]21C (some centres not stated)

SMILES: C[C@]12CC[C@H]3[C@@H](CC[C@H]4C[C@H](O)CC[C@@H]43)[C@@H]1CC[C@H]2C#N
- Response [3]: inactive
- Gated current [2]: inactive

SMILES: C[C@]12CC[C@@H](O)C[C@@H]1CC[C@@H]1[C@@H]2CC[C@]2(C)[C@H](C#N)CC[C@@H]12
- Response [3]: inactive
- Gated current [2]: inactive

SMILES: C[C@@H]1C2CC[C@@]3(C)C(CC[C@@H]3C#N)C2CC[C@H]1CCO (some centres not stated)
- Response [3]: inactive
- Gated current [2]: inactive
- Response [7]: 244%

SMILES: C[C@]12CC[C@@H](O)C[C@@H]1CC[C@@H]1[C@@H]2CC[C@]2(C)[C@@H](C#N)CC[C@@H]12
- Gated current [4]: 22%
- Response [1]: 443%
- Gated current [5]: 49%

SMILES: C[C@@H]1C2CC[C@@]3(C)C(CC[C@H]3C#N)C2CC[C@H]1CCO (some centres not stated)
- Response [3]: inactive
- Gated current [2]: inactive

SMILES: C[C@]12CCC3C[C@H](CCO)CCC3C1CC[C@@H]2C#N (some centres not stated)
- Response [1]: 255%
- Gated current [2]: inactive

SMILES: C[C@H]1C2CC[C@@]3(C)C(CC[C@@H]3C#N)C2CC[C@H]1CCO (some centres not stated)
- Response [1]: 382%
- Gated current [8]: inactive
- Gated current [5]: 26%

SMILES: C[C@]12CCC3C[C@H](CCO)CCC3C1CC[C@H]2C#N (some centres not stated)
- Response [3]: inactive
- Gated current [2]: inactive
